Assay results from publication PMC3793015 (Journal of agricultural and food chemistry, 2013).
pIC50: −log10 of the molar value.

Legend:
THP-1 = assay: Cytotoxicity of α-MG; assay type: cell-based, human; settings: read-out: IC50 (cytotoxicity); THP-1, 8 h, 10% FBS delivery
Method in brief: (§1)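 Cytotoxicity was judged by phase-contrast morphology and MTT reduction to formazan after exposure to increasing compound concentrations. Exposure was 24 h for RAW 264.7, MDM, HepG2 and HT-29, 8 h for PMA-differentiated THP-1, and 4 h for differentiated Caco-2. Delivery was DMSO into 10% FBS medium for RAW 264.7, THP-1 and HepG2; FBS-complexed compound at 10% FBS in RPMI 1640 for MDM; Tween 40 micelles for Caco-2 and HT-29.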

[1] = Stability of α-MG during incubation in cell-free culture media; assay type: physicochemical; settings: for calculated rate of α-MG loss per hour: DMSO, 24 h incubation; for recovery of α-MG after 24 h incubation: Tween 40 micelles
Method in brief: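 Compound was incubated cell-free for 24 h at 37 °C in RPMI, MEM, DMEM or McCoy's 5A, sampled at 0, 4, 8 and 24 h, extracted and analysed by RP-HPLC. Vehicles tested were: DMSO into medium without FBS or with 10% FBS (final DMSO <0.03%); Tween 40 micelles (final <0.02%) in DMEM or McCoy's; compound preincubated 48 h in 100% FBS, diluted 1:10 in RPMI 1640. Mean ± SD, n = 3 dishes.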

MDM = assay: Cytotoxicity of α-MG; assay type: cell-based, human; settings: read-out: IC50 (cytotoxicity), 24 h, 10% FBS delivery
Method in brief: as §1

HT-29 = assay: Cytotoxicity of α-MG; assay type: cell-based, human; settings: read-out: IC50 (cytotoxicity); HT-29, 24 h, Tween 40 delivery
Method in brief: as §1

Caco-2 = assay: Cytotoxicity of α-MG; assay type: cell-based, human; settings: read-out: IC50 (cytotoxicity); Caco-2, 4 h, Tween 40 delivery
Method in brief: as §1

THP-1 cells = assay: Cellular uptake and metabolism of α-MG; assay type: in vitro ADME, human
Method in brief: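 THP-1 monocytes were differentiated with 100 nM PMA for 48 h, then exposed 24 h to 5.2 μM compound (DMSO stock into 10% FBS medium). Activated cultures were pre-exposed to 5 ng/mL LPS for 4 h and washed with PBS. Spent medium and cells were collected separately, extracted and analysed by RP-HPLC for free and glucuronidated/sulfated xanthones. Amounts are % of initial compound; mean ± SD, n ≥ 5.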

[2] = test system: TNF-α secretion by HepG2 cells; assay: TNF-α secretion; assay type: cell-based, human
Method in brief: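 HepG2 monolayers, 2 days post-confluence, were pretreated with compound (DMSO stock into 10% FBS medium) and then stimulated with phorbol 12-myristate 13-acetate. Secreted TNF-α was quantified by ELISA in activated and nonactivated cultures.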

[3] = test system: TNF-α secretion by MDM cells; assay: TNF-α secretion; assay type: cell-based, human
Method in brief: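 Primary macrophages came from buffy-coat monocytes (Ficoll, clumping), differentiated 6 days with 50 ng/mL M-CSF (97% pure by CD14/CD11b). Compound was delivered in FBS at 10% FBS in RPMI 1640. Cells were then stimulated with E. coli O111:B4 LPS or left unstimulated. Secreted TNF-α was quantified by ELISA.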

[4] = test system: IL-8 secretion by enterocyte-like Caco-2 cells; assay: IL-8 secretion into basolateral medium; assay type: cell-based, human
Method in brief: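 Caco-2 monolayers were differentiated 21–25 days post-confluence on Transwell inserts. Compound in Tween 40 micelles went into the apical compartment, and IL-1β was added basolaterally. IL-8 in basolateral medium was measured by ELISA, with and without IL-1β.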

## COc1c(O)cc2oc3cc(O)c(CC=C(C)C)c(O)c3c(=O)c2c1CC=C(C)C [α-MG, α-mangostin]
THP-1
  pIC50: 4.64
[1]; DMEM lacking FBS, cell free
  calculated rate of α-MG loss per hour: 3.2%
[1]; DMEM without FBS, cell free
  recovery of α-MG after 24 h incubation: 110 ± 3
[1]; DMSO stock added to media (RPMI 1640, MEM, DMEM) with 10% (v/v) FBS, cell free
  stability of α-MG during 24 h incubation: 101 ± 6%
[1]; MEM lacking FBS, cell free
  calculated rate of α-MG loss per hour: 4.0%
[1]; McCoy's 5A lacking FBS, cell free
  calculated rate of α-MG loss per hour: 2.3%
[1]; McCoy's medium without FBS, cell free
  recovery of α-MG after 24 h incubation: 108 ± 4
[1]; RPMI lacking FBS, cell free
  calculated rate of α-MG loss per hour: 2.7%
[1]; added to 100% FBS diluted 1:10 (v:v) into RPMI 1640, cell free
  stability of α-MG after 24 h: 95 ± 8%
MDM
  pIC50: < 4.92
HT-29
  pIC50: 3.74
Caco-2
  pIC50: < 4.10
THP-1 cells; 0 h, amount of α-MG at start
  xanthone in media, THP-1: 33710 ± 161 pmol/dish
THP-1 cells; 0 h, control cultures
  intracellular profile table, α-MG at 0 h, THP-1: 33710 ± 161 pmol/dish
THP-1 cells; 24 h after addition of α-MG, control cultures, nd: not detected
  intracellular xanthone, THP-1: 11439 ± 995 pmol/dish
THP-1 cells; THP-1, 5 ng/mL LPS 4 h before α-MG, 24 h, p < 0.05
  intracellular ratio of free to conjugated xanthones, activated vs control: increased
THP-1 cells; THP-1, 5.2 μM, 24 h, control
  free xanthones in cells, of initial α-MG: 20 ± 4%
  free xanthones in spent medium, of initial α-MG: 40 ± 1%
  phase II conjugates in cells, of initial α-MG: 14 ± 3%
THP-1 cells; THP-1, 24 h incubation
  recovery of xanthones, of α-MG added: 75 ± 6%
[2]; PMA-activated HepG2, 7 μM pretreatment 16 h, PMA 50 ng/mL 4 h
  attenuation of TNF-α secretion: 22%
[2]; nonactivated HepG2 cultures
  effect on secretion of TNF-α: not altered
[3]; 0.7 μM, LPS-treated MDM, p > 0.05, data not shown
  TNF-α secretion in absence vs presence of α-MG: similar
[3]; 0.7 μM, nonactivated MDM, p < 0.05, data not shown
  effect on TNF-α secretion: increased
[3]; MDM, 4.5 μM pretreatment 4 h, LPS 100 ng/mL 10 h
  increase of LPS-stimulated secretion of TNF-α: more than 50%
[3]; nonactivated MDM cultures
  effect on basal secretion of TNF-α: more than doubled
[4]; activated Caco-2, 15 μM pretreatment 4 h, IL-1β 5 ng/mL 16 h
  inhibition of IL-8 chemokine secretion: 30–40%
[4]; nonactivated Caco-2 cultures
  effect on secretion of IL-8: not altered
